{
  "source": "PubChem BioAssay AID588837",
  "about": "(Broad Institute, 2011)",
  "target": "Scavenger receptor class B member 1 (Mus musculus) (UniProt Q61009)",
  "sequence (Q61009 whole entry C384S)": "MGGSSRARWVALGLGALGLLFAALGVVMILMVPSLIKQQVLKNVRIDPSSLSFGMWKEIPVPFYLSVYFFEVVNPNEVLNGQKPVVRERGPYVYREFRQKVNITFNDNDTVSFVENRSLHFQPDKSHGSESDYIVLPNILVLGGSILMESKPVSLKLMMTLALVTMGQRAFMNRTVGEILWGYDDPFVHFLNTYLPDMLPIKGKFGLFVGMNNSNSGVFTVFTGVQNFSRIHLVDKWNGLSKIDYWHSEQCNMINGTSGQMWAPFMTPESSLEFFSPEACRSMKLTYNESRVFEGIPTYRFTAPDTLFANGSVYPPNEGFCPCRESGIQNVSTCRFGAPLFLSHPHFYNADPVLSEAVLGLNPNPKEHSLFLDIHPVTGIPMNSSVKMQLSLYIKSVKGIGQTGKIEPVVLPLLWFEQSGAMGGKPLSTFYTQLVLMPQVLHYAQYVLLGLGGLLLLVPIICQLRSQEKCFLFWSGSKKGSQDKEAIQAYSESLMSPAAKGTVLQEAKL",
  "experiment": "[3H]CE-HDL uptake via mutant mSR-BI – C384S mutant cells, scintillation, powder samples, mechanism study for SR-BI HDL uptake inhibitor project, late-stage follow-up (AID 588837)",
  "conditions": "CHO ldlA C384S mSR-BI, 2 h, at 1 µM, active compounds read low",
  "method_in_brief": "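Test system: CHO cells lacking LDL receptor, overexpressing C384S mutant SR-BI; Buffer or medium: Ham's F12K medium with 0.5% fatty acid-free BSA; Compound: 0.5% DMSO with compound; Timing: 1 h pretreatment plus 2 h uptake at 37 °C; Signal: scintillation counting of cell-associated tritium label; Controls: 40-fold excess unlabeled HDL defining nonspecific background uptake.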",
  "note": "The source made the active and inactive calls. No rule for the calls is given here.",
  "data": [
    {"molecule": "Cc1ccc2oc(-c3cccc(NC(=O)c4cc(-n5cnnc5)ccc4Cl)c3)nc2c1", "values": [
      {"measurement": "cholesterol uptake", "value": 84.4, "unit": "%"}
    ]},
    {"molecule": "CCOC(=O)N1CCC(NC(=O)c2ccc3c(c2)N(Cc2ccc(F)cc2)CCS3)CC1", "values": [
      {"measurement": "cholesterol uptake", "value": 78.2, "unit": "%"}
    ]},
    {"molecule": "COc1ccc(-c2nnn(CC(=O)N(C3CCCCC3)C(C)C(=O)NC3CCCC3)n2)cc1OC", "note": "(stereo not given)", "values": [
      {"measurement": "cholesterol uptake", "value": 89.4, "unit": "%"}
    ]},
    {"molecule": "CCC(=O)N1CCc2cc(-c3csc(NC(=O)c4ccco4)n3)ccc21", "values": [
      {"measurement": "cholesterol uptake", "value": 88.3, "unit": "%"}
    ]},
    {"molecule": "O=C(Nc1ccc(Cl)cc1C(=O)c1ccc(Cl)cc1)c1cc(Br)ccc1NS(=O)(=O)c1ccc(Cl)cc1", "values": [
      {"measurement": "cholesterol uptake", "value": "121% (inactive)"}
    ]}
  ]
}
